According to ChEMBL document CHEMBL5303300, “EUbOPEN Chemogenomics Library - Multiplex” (2023):
Where “and” joins values, the source holds several entries; their conditions need not be identical. Equal entries are not always repeated.

System: U2OS
Experiment: Multiplex assay against U2OS
Format: toxicity, cell-based
Settings: human, number of replicates 2
Outline: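 Hoechst33342, BioTracker Green Microtubule Cytoskeleton Dye, MitoTracker Red and Annexin V Alexa Fluor 680 were added to live cells at seeding, and imaging on a CQ1 microscope at 37°C and 5% CO2 followed compound addition. Gating by CellPathfinder machine learning separated cells into Hoechst high-intensity objects or normal cells, then normal cells into healthy, pyknosed or fragmented nuclei, then pyknosed cells into mitotic or apoptotic. Per cents of healthy-nucleus cells are reported for the tubulin, mitochondrial-mass and membrane-permeability phenotypes.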

[1] = 12 h, 1 µM, compound concentration 1 uM
[2] = 12 h, 10 µM, compound concentration 10 uM
[3] = 24 h, 1 µM, compound concentration 1 uM
[4] = 24 h, 10 µM, compound concentration 10 uM
[5] = 48 h, 1 µM, compound concentration 1 uM
[6] = 48 h, 10 µM, compound concentration 10 uM

With `Cn1cc(-n2cnc3c(NCc4nc5cc(Cl)c(Cl)cc5[nH]4)nc(N4CCOCC4)nc32)cn1` the “Population Apoptotic (%)” value [1] was 41% and 88%, the “Population Healthy Nuclei (%)” value [1] was 36% and 71% and the “Population Hoechst High Intensity Objects (%)” value [1] was 0%. For the same molecule, the “Population Membrane Permeable-Phenotype (%)” value [1] was 5% and 7%, the “Population Mitochondria Different-Phenotype (%)” value [1] was 0% and 8% and the “Population Normal (%)” value [1] was 100%. The “Population Pyknosed Nuclei (%)” value [1] was 36% and 24%, the “Population Tubulin-Different-Phenotype (%)” value [1] was 58% and 50% and the “Population Apoptotic (%)” value [2] was 62% and 75%. For the same molecule, the “Population Hoechst High Intensity Objects (%)” value [2] was 0%, the “Population Membrane Permeable-Phenotype (%)” value [2] was 33% and 23% and the “Population Mitochondria Different-Phenotype (%)” value [2] was 16% and 37%. The “Population Mitotic Cells (%)” value [2] was 37% and 24%, the “Population Normal (%)” value [2] was 100% and the “Population Pyknosed Nuclei (%)” value [2] was 39% and 28%. The “Population Tubulin-Different-Phenotype (%)” value [2] was 66% and 73%, the “Population Apoptotic (%)” value [3] was 96% and 80% and the “Population Fragmented Nuclei (%)” value [3] was 9% and 21%. For the same molecule, the “Population Healthy Nuclei (%)” value [3] was 11% and 13%, the “Population Hoechst High Intensity Objects (%)” value [3] was 1% and 7% and the “Population Membrane Permeable-Phenotype (%)” value [3] was 18% and 0%. For the same molecule, the “Population Normal (%)” value [3] was 98% and 92%, the “Population Pyknosed Nuclei (%)” value [3] was 79% and 65% and the “Population Tubulin-Different-Phenotype (%)” value [3] was 50% and 80%. For the same molecule, the “Population Apoptotic (%)” value [4] was 94% and 95%, the “Population Hoechst High Intensity Objects (%)” value [4] was 1% and 0% and the “Population Mitotic Cells (%)” value [4] was 5% and 4%. For the same molecule, the “Population Normal (%)” value [4] was 98% and 100%, the “Population Pyknosed Nuclei (%)” value [4] was 64% and 61% and the “Population Tubulin-Different-Phenotype (%)” value [4] was 89% and 33%. The “Population Apoptotic (%)” value [5] was 100% and 86%, the “Population Fragmented Nuclei (%)” value [5] was 10% and 16% and the “Population Healthy Nuclei (%)” value [5] was 4% and 0%. The “Population Hoechst High Intensity Objects (%)” value [5] was 2% and 7%, the “Population Mitotic Cells (%)” value [5] was 0% and 13% and the “Population Normal (%)” value [5] was 97% and 92%. For the same molecule, the “Population Pyknosed Nuclei (%)” value [5] was 85% and 83%, the “Population Apoptotic (%)” value [6] was 94% and 92% and the “Population Healthy Nuclei (%)” value [6] was 10% and 5%. The “Population Hoechst High Intensity Objects (%)” value [6] was 0% and 1%, the “Population Membrane Permeable-Phenotype (%)” value [6] was 100% and 57% and the “Population Mitochondria Different-Phenotype (%)” value [6] was 100% and 57%. For the same molecule, the “Population Mitotic Cells (%)” value [6] was 5% and 7%, the “Population Normal (%)” value [6] was 100% and 98% and the “Population Pyknosed Nuclei (%)” value [6] was 44% and 85%. The “Population Tubulin-Different-Phenotype (%)” value [6] was 100% and 85%.
With `OC(c1ccc(-c2ccc(CN3CCN(Cc4ccncc4)CC3)cc2)c(F)c1)(C(F)(F)F)C(F)(F)F` the “Population Hoechst High Intensity Objects (%)” value [1] was 0%, the “Population Mitochondria Different-Phenotype (%)” value [1] was 0% and 1% and the “Population Normal (%)” value [1] was 100%. For the same molecule, the “Population Pyknosed Nuclei (%)” value [1] was 14% and 9%, the “Population Tubulin-Different-Phenotype (%)” value [1] was 100% and 87% and the “Population Apoptotic (%)” value [2] was 50% and 40%. For the same molecule, the “Population Healthy Nuclei (%)” value [2] was 80% and 50%, the “Population Hoechst High Intensity Objects (%)” value [2] was 0% and the “Population Mitochondria Different-Phenotype (%)” value [2] was 3% and 0%. For the same molecule, the “Population Mitotic Cells (%)” value [2] was 50% and 60%, the “Population Normal (%)” value [2] was 100% and the “Population Pyknosed Nuclei (%)” value [2] was 15% and 17%. The “Population Hoechst High Intensity Objects (%)” value [3] was 0%, the “Population Membrane Permeable-Phenotype (%)” value [3] was 0% and the “Population Mitochondria Different-Phenotype (%)” value [3] was 0%. For the same molecule, the “Population Mitotic Cells (%)” value [3] was 100% and 42%, the “Population Normal (%)” value [3] was 100% and 99% and the “Population Pyknosed Nuclei (%)” value [3] was 20% and 9%. For the same molecule, the “Population Apoptotic (%)” value [4] was 53% and 57%, the “Population Healthy Nuclei (%)” value [4] was 79% and 54% and the “Population Hoechst High Intensity Objects (%)” value [4] was 0%. For the same molecule, the “Population Mitochondria Different-Phenotype (%)” value [4] was 2% and 0%, the “Population Mitotic Cells (%)” value [4] was 46% and 42% and the “Population Normal (%)” value [4] was 99% and 100%. The “Population Pyknosed Nuclei (%)” value [4] was 14% and 18%, the “Population Tubulin-Different-Phenotype (%)” value [4] was 50% and 25% and the “Population Hoechst High Intensity Objects (%)” value [5] was 0%. For the same molecule, the “Population Membrane Permeable-Phenotype (%)” value [5] was 0% and 1%, the “Population Mitochondria Different-Phenotype (%)” value [5] was 0% and the “Population Normal (%)” value [5] was 100%. The “Population Pyknosed Nuclei (%)” value [5] was 0% and 5%, the “Population Apoptotic (%)” value [6] was 54% and 58% and the “Population Healthy Nuclei (%)” value [6] was 84% and 56%. For the same molecule, the “Population Hoechst High Intensity Objects (%)” value [6] was 0% and 1%, the “Population Membrane Permeable-Phenotype (%)” value [6] was 3% and 10% and the “Population Mitochondria Different-Phenotype (%)” value [6] was 2% and 3%. For the same molecule, the “Population Mitotic Cells (%)” value [6] was 45% and 41%, the “Population Normal (%)” value [6] was 100% and 98% and the “Population Pyknosed Nuclei (%)” value [6] was 11% and 23%.
For `CN1CCCN(C(=O)c2cccc(-c3ccc(/C=C4/C(=O)Nc5ccc(Cl)cc54)o3)c2)CC1`, the “Population Apoptotic (%)” value [1] was 64% and 66%, the “Population Fragmented Nuclei (%)” value [1] was 9% and 10% and the “Population Healthy Nuclei (%)” value [1] was 77% and 81%. The “Population Hoechst High Intensity Objects (%)” value [1] was 0%, the “Population Membrane Permeable-Phenotype (%)” value [1] was 0% and the “Population Mitochondria Different-Phenotype (%)” value [1] was 6% and 0%. For the same molecule, the “Population Mitotic Cells (%)” value [1] was 35% and 33%, the “Population Normal (%)” value [1] was 100% and the “Population Pyknosed Nuclei (%)” value [1] was 13% and 8%. For the same molecule, the “Population Tubulin-Different-Phenotype (%)” value [1] was 70% and 43%, the “Population Apoptotic (%)” value [2] was 91% and 64% and the “Population Healthy Nuclei (%)” value [2] was 18% and 30%. The “Population Hoechst High Intensity Objects (%)” value [2] was 0% and 10%, the “Population Normal (%)” value [2] was 99% and 89% and the “Population Pyknosed Nuclei (%)” value [2] was 68% and 26%. The “Population Tubulin-Different-Phenotype (%)” value [2] was 100% and 56%, the “Total Cell Count” value [2] was 142 and 58 and the “Population Apoptotic (%)” value [3] was 62% and 87%. The “Population Fragmented Nuclei (%)” value [3] was 7% and 8%, the “Population Healthy Nuclei (%)” value [3] was 73% and the “Population Hoechst High Intensity Objects (%)” value [3] was 0%. For the same molecule, the “Population Membrane Permeable-Phenotype (%)” value [3] was 6% and 2%, the “Population Mitochondria Different-Phenotype (%)” value [3] was 3% and 5% and the “Population Normal (%)” value [3] was 100%. For the same molecule, the “Population Pyknosed Nuclei (%)” value [3] was 19% and 18%, the “Population Tubulin-Different-Phenotype (%)” value [3] was 53% and 72% and the “Population Apoptotic (%)” value [4] was 95% and 57%. For the same molecule, the “Population Hoechst High Intensity Objects (%)” value [4] was 0% and 15%, the “Population Normal (%)” value [4] was 99% and 85% and the “Population Pyknosed Nuclei (%)” value [4] was 89% and 41%. For the same molecule, the “Population Tubulin-Different-Phenotype (%)” value [4] was 100% and 72%, the “Total Cell Count” value [4] was 136 and 60 and the “Population Apoptotic (%)” value [5] was 77% and 90%. The “Population Fragmented Nuclei (%)” value [5] was 10%, the “Population Healthy Nuclei (%)” value [5] was 65% and 61% and the “Population Hoechst High Intensity Objects (%)” value [5] was 0%. The “Population Membrane Permeable-Phenotype (%)” value [5] was 8% and 4%, the “Population Mitochondria Different-Phenotype (%)” value [5] was 0% and 1% and the “Population Mitotic Cells (%)” value [5] was 22% and 10%. The “Population Normal (%)” value [5] was 100%, the “Population Pyknosed Nuclei (%)” value [5] was 23% and 28% and the “Population Tubulin-Different-Phenotype (%)” value [5] was 52% and 80%. For the same molecule, the “Total Cell Count” value [5] was 38 and 106, the “Population Apoptotic (%)” value [6] was 96% and 62% and the “Population Healthy Nuclei (%)” value [6] was 22% and 27%. The “Population Hoechst High Intensity Objects (%)” value [6] was 0% and 14%, the “Population Normal (%)” value [6] was 100% and 85% and the “Population Pyknosed Nuclei (%)” value [6] was 73% and 29%. For the same molecule, the “Population Tubulin-Different-Phenotype (%)” value [6] was 92% and 86% and the “Total Cell Count” value [6] was 127 and 64.
